Screening data as filed in PubChem.
NPY-Y1 PAM-ag: human NPY-Y1 potentiation or agonism, primary screen; 220,000 tested, 0.37% active; P25929; AID 1304; NPY-Y1 expressing cells, potentiator/agonist activation; activation, % at 3.6 µM; in the data active = activation above about 33%, passing the limit was not always enough;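 also: cells stimulated with NPY at EC10 then isoproterenol at EC100; 0% = low agonist plus stimulus and 100% = saturating agonist plus stimulus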
Target sequence (P25929 whole entry, looked up): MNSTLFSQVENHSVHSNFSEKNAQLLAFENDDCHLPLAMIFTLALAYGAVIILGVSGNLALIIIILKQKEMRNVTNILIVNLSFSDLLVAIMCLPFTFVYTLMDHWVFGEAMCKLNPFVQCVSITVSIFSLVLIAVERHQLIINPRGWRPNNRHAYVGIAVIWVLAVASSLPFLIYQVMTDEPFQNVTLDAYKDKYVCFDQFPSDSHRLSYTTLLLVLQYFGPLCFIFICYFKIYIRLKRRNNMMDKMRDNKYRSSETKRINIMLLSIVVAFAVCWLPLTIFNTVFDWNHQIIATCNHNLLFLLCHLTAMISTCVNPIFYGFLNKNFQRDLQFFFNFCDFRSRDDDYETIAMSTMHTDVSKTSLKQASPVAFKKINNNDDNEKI
NPY-Y1 antag: antagonists of human neuropeptide Y receptor Y1; P25929; HEK293-CNG Y1 cells, membrane potential fluorescence; NPY at EC95, then isoproterenol; inhibition, % at 3.6 µM; 200,000 tested, 1% active; AID 1040;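 active = inhibition above the campaign mean inhibition of all tested compounds plus 3 SD, cut at about 20% in these data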;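 also: 0% = DMSO wells given NPY plus isoproterenol and 100% = isoproterenol alone without NPY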
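System: HEK293 cells with Y1 receptor plus CNG channel / Probe or stimulus: NPY 25 nM then isoproterenol 1 µM plus Ro 20-1724 25 µM / Compound: one concentration, 3.6 µM, in 0.4% DMSO / Schedule: compound incubation 1 h at room temperature, readout 45 min post-stimulation / Measured by: membrane potential fluorescence / Read-out: % inhibition of NPY effect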
Measles CPE: protection of cells from measles virus | Measles virus-infected cells, CPE protection, absorbance | 140,000 tested, 1.5% active | protection (pct of control), % at 4 µM; in the data active = protection mostly above about 24%, no sharp cut-off; inactive = mostly below about 26%
NPY-Y2 antag: NPY-Y2 (human) receptor antagonism; NPY-Y2 expressing cells, antagonist mode; inhibition, % at 2.7 µM; 140,000 tested, 0.99% active; in the data active = inhibition above about 17%;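 also: 0% = vehicle with agonist challenge and 100% = reference antagonist with challenge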
Rad51 HR inh: Rad51 (human) homologous recombination inhibition; Q06609; hRad51 DNA strand exchange, fluorescence dequenching; inhibition, % at 10 µM; 200,000 tested, 0.085% active;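 active = inhibition above 40% at the single screening dose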;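 also: 0% = DMSO control wells and 100% = blanks with heterologous ssDNA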
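Read-out basis: percent inhibition relative to plate controls and blanks / Assay system: human Rad51 nucleoprotein filaments preassembled on unlabelled ssDNA / Timing: filaments 15 min 37 °C, then compound 30 min / Control set: per-plate controls and blanks / Technique: fluorescence dequenching at 485/520 nm / Compound: 10 µM final, single point / Also added: Fluorescein- and BHQ1-tagged 47-mer duplex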
NPY-Y2 PAM-ag: potentiators or agonists of human neuropeptide Y receptor Y2; 220,000 tested, 0.45% active; AID 1359; cells expressing NPY-Y2, potentiator/agonist read-out; P49146; activation, % at 3.6 µM; in the data active = activation above about 27%;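 also: cells stimulated with NPY near EC25 plus isoproterenol at EC100; 0% = vehicle plus submaximal agonist and 100% = vehicle plus saturating agonist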
NPY-Y1 antag ct: antagonizes human NPY-Y1, counter-screen to NPY-Y2 antagonists. shares compounds with NPY-Y2 antag. cell-based NPY-Y1 antagonism counterscreen. inhibition, % at 3.6 µM. 710 tested, 19% active. AID 1256; in the data active = inhibition above about 20%;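 also: cells challenged with NPY then isoproterenol with cAMP sensed through a CNG channel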
NPY-Y2 ant conf: human NPY-Y2 antagonism, confirmation; shares compounds with NPY-Y2 antag; HEK293 NPY-Y2 CNG channel, membrane potential fluorescence; inhibition, % at 2.8 µM; 710 tested, 32% active; AID 1257;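 active = mean inhibition of triplicate wells above the hit cutoff set in the primary screen, cut at about 17% in these data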;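 also: 0% = DMSO with NPY challenge and 100% = BIIE0246 high control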
Active calls of the source: *; x = no result shown. Most compounds without a hit are left out; they make up all but 2.8% or so of the library.

SMILES	NPY-Y1 PAM-ag	NPY-Y1 antag	Measles CPE	NPY-Y2 antag	Rad51 HR inh	NPY-Y2 PAM-ag	NPY-Y1 antag ct	NPY-Y2 ant conf
CC/C(=N\OC(=O)c1ccc(OC(C)C)cc1)c1ccc(C)cc1	-12	12	28	20*	x	-18	10	14
Cc1ccc(NS(=O)(=O)c2ccc(NC(=O)c3cccc(NC(=O)C(C)C)c3)cc2)cc1	36	-13	3	-5	1	33	x	x
Cc1ccc(NC(=S)NNC(=O)c2c(Cl)c(C)nn2C)cc1	14	9	9	2	19	-5	x	x
COC(=O)c1cc2c(ccn2-c2ccc(F)cc2)n1Cc1ccc(C#N)cc1	0	1	18	19*	x	1	10	9
O=C(N/N=C/c1coc2ccccc2c1=O)c1cn(-c2ccccc2)nc1-c1ccc(F)cc1	2	3	13	-1	-24	-3	x	x
O=C(NCc1cccnc1)C1CCC(c2ccc(Cl)cc2)CC1 (centres undefined)	-2	x	x	x	5	14	x	x
CCOC(=O)c1c(NC(=O)C2C3C=CC(CC3)C2C(=O)O)sc(C)c1C (centres undefined)	18	2	9	18*	-2	14	0	3
CCN=C1S/C(=C\c2cc(OCC)c(O)cc2Br)C(=O)N1CC	-28	15	3	27*	x	7	25*	43*
COC(=O)c1cc(-c2ccc(OC)c(OC)c2)on1	-36	12	4	28*	-6	-23	28*	50*
Cc1cc(C(=O)OCC(=O)Nc2cc(S(=O)(=O)N(C)C)ccc2C)c(C)o1	-13	7	x	x	x	-8	x	x
Cc1ccccc1NC(=O)COC(=O)CCc1ccccc1	1	1	x	x	14	5	x	x
CCN(CC)S(=O)(=O)c1cc(C(=O)Oc2cccc(-c3cnc4ccccc4n3)c2)ccc1OC	-48	14	7	20*	-3	0	31*	14
Nc1c(C(=O)NCc2ccc3c(c2)OCO3)c2nc3ccccc3nc2n1CCCN1CCOCC1	-10	12	10	19*	-3	-5	17	7
CN(C)CC1CCCCC1OC(=O)c1ccc(Br)cc1 (centres undefined)	-11	14	x	x	-2	-9	x	x
CN1CCC(Oc2ccccc2Sc2ccccc2)CC1	-43	14	5	18*	9	2	15	22*
CC(C)CCC(C)N=Cc1c(O)n(Cc2ccccc2)c(=O)c2ccccc12 (centres undefined)	-20	14	1	21*	-2	-3	27*	21*
O=C(Nc1cccc(Cl)c1)Nc1cccc(Cl)c1	9	-3	12	1	8	20	x	x
Nn1c(Cc2cccc3ccccc23)nnc1SCc1c(Cl)cccc1Cl	-29	2	24	20*	x	-23	17	41*
COc1ccc(Cl)cc1NC(=O)c1c(-c2ccccc2)noc1C	-17	18	4	25*	-6	-3	19	10
COc1ccccc1NC(=O)CCSc1nnc(-c2ccncc2)o1	-6	-5	x	x	4	-3	x	x
COC(=O)c1ccc(OC)c(CSc2nnc(COc3cccc(C)c3)o2)c1	-25	4	7	23*	7	-9	17	12
COc1cc(NC(=O)c2ccc(S(=O)(=O)N(C)C)cc2)cc(OC)c1OC	4	2	3	2	-7	7	x	x
CCN(CC)c1ccc(NC(=O)/C=C/c2cc(Br)ccc2OC)cc1	22	-3	7	-1	x	-1	x	x
O=C(COc1ccc(Cl)cc1Br)NC(=O)NCc1ccccc1	-11	9	17	4	28	-1	x	x
C/C(=N\OC(=O)c1ccc(OC(C)C)cc1)c1ccc(C)c(C)c1	-42	13	3	22*	-5	1	15	30*
SMILES	NPY-Y1 PAM-ag	NPY-Y1 antag	Measles CPE	NPY-Y2 antag	Rad51 HR inh	NPY-Y2 PAM-ag	NPY-Y1 antag ct	NPY-Y2 ant conf
Cc1ccc(NC(=S)/N=C(\N)Nc2nc(C)c3cc(C)ccc3n2)c(C)c1	-7	15	7	18*	1	3	16	20*
NC(=O)c1ccccc1	-8	1	x	x	6	7	x	x
C/C(=N\NC(=S)NCCc1ccccc1)c1ccc(C)cc1	-27	10	19	17*	3	-20	15	15
CCc1ccc(/C=N/NC(=S)NCCc2ccccc2)cc1	-4	19	3	33*	0	-13	28*	30*
Cn1ccnc1SCC(=O)c1cc2ccccc2o1	-12	0	8	3	-9	4	x	x
Nc1ccn([C@@H]2O[C@H](CO)[C@@H](O)C2O)c(=O)n1 (some centres undefined)	-4	3	x	x	-6	9	x	x
COc1ccc(-c2noc(-c3ccccc3-c3ccccc3)n2)cc1OC	-61	12	6	18*	x	-25	6	15
Cc1cc(C(=O)Nc2ncn(Cc3ccc(F)cc3)n2)ccc1[N+](=O)[O-]	6	x	x	x	-16	-12	x	x
O=C(CCSc1ccc(Cl)cc1)N1CCCCCC1	-1	0	31*	5	2	12	x	x
O=C(c1ccco1)N1CCN(C(=O)C(Cc2ccccc2)NS(=O)(=O)c2cccs2)CC1 (centres undefined)	-1	-3	24	3	-5	0	x	x
CC1CCN(c2ccccc2NC(=S)NC(=O)c2cccs2)CC1	-36	7	2	21*	-6	0	20*	15
O=C1CSC(c2nn(-c3ccccc3)cc2-c2cc3ccccc3oc2=O)N1Cc1ccco1 (centres undefined)	-39	7	14	18*	-5	-20	2	7
COc1cccc(C(=O)Nc2cc3c(cc2C(C)=O)OCCO3)c1	0	14	15	2	6	9	x	x
COc1ccc(C2C3=C(CCCC3=O)Nc3nc(SCc4ccccc4)nn32)cc1OC (centres undefined)	-25	-4	5	2	0	-1	x	x
CC1(C)SC(=S)N(/N=C/c2ccc(O)cc2)C1N(O)C(=O)Nc1ccc([N+](=O)[O-])cc1 (centres undefined)	38	-17	x	-5	-3	33*	x	x
